Measured values collected from several papers.
Target: Tyrosine-protein kinase Fyn (FYN, Homo sapiens, UniProt P06241)

| Compound | assay | conditions | remaining binding [%] |
| --- | --- | --- | --- |
| C=CC(=O)N1CCC(C(=O)NCC(=O)N2CCN(c3nc(-c4cnc(N)nc4C(F)F)nc(N4CCOCC4)n3)CC2)CC1 | binding, competition with immobilised ligand | 1 µM | 100 |
| CS(=O)(=O)NCC[C@H](NC(=O)c1cncc2c1cnn2-c1ccc(F)cc1)c1ccnc(S(C)(=O)=O)c1 | cell-free assay, competition with immobilised ligand | 1 µM | 100 |
| N[C@@H]1CCN(c2nccc(-c3cnn4ncccc34)n2)C1 | binding | 1 µM | 100 |
| Cn1cc(Cl)c2c(Oc3c(F)cc(Nc4cc(Cl)nc(N)n4)cc3F)ccnc21 | cell-free assay, competition with immobilised ligand | 0.1 µM | 80 |
| COc1cnc(Nc2cccc(S(N)(=O)=O)c2)nc1N1CCN(c2ccccc2)CC1 | binding, competition with immobilised ligand | 1 µM | 99 |
| Nc1ncc2c(n1)-c1c([nH]c3ccc(C#CC4CC4)cc13)CCCC2 | binding, competition with immobilised ligand | 1 µM | 100 |
| C[C@@H](c1ccc(-n2cnc3c(N)ncnc32)cc1)N1CCc2nn(C)c(Cc3ccccc3)c2C1=O | binding, competition with immobilised ligand | 0.1 µM | 100 |
| O=C(NCc1ncc(C(F)(F)F)cc1Cl)c1ccc2c(c1)C1(CCS(=O)(=O)CC1)[C@H](C1CC1)N2S(=O)(=O)c1ccc(F)cc1 | cell-free assay, competition with immobilised ligand | 1 µM | 100 |
| c1cnn2ncc(-c3ccnc(N4CCC45COC5)n3)c2c1 | binding | 1 µM | 79 |
| O=C(Nc1c[nH]nc1C(=O)NC1CCNCC1)c1cc(F)cc(F)c1 | binding, competition with immobilised ligand | 1 µM | 100 |
| O=C(c1ccc(Nc2ncc(Cl)c(-c3ccc(Cl)s3)n2)cc1)N1CCC(N2CCCC2)CC1 | binding, competition with immobilised ligand | 1 µM | 100 |
| C[C@@H]1CN(c2cc(-c3n[nH]c4ccc(OC5(C)CC5)cc34)ncn2)C[C@H](C)O1 | cell-free assay, competition with immobilised ligand | 0.1 µM | 100 |
| CNC(=O)[C@@H]1CC[C@@H](n2c(-c3ccc4cnccc4c3)nc3ccc(C(=O)NCc4cccc(C(N)=O)c4)cc32)C1 | binding, competition with immobilised ligand | 1 µM | 100 |
| Cc1cnc(Nc2ccc(C(=O)N3CCC(N4CCCC4)CC3)cc2)nc1-c1cc2ccccc2s1 | binding, competition with immobilised ligand | 1 µM | 78 |
| COc1ncc2cc3ccccc3nc2c1C#N | cell-free assay, competition with immobilised ligand | 5 µM | 100 |
| C[C@H]1CCN(c2nccc(-c3cnn4ncccc34)n2)C1 | binding | 1 µM | 100 |
| COc1ccc2c(c1)O[C@H](c1ccc(OC)c(OC)c1)C[C@@H]2NC(=O)C1(c2ccc3c(c2)OC(F)(F)O3)CC1 | cell-free assay, competition with immobilised ligand | 1 µM | 100 |
| Cc1cnn2ncc(-c3ccnc(N(C)C)n3)c2c1 | binding | 1 µM | 98 |
| O=C(NCCCN1CCOCC1)c1ccc(Nc2ncc(Cl)c(-c3ccc(Cl)s3)n2)cc1 | binding, competition with immobilised ligand | 1 µM | 100 |
| CN(C)c1nccc(-c2cnc3ncccn23)n1 | binding | 1 µM | 99 |
| CS(=O)(=O)N1CCCC(NC(=O)[C@H](CCC2CCCCC2)NC(=O)c2ccc(CNC(=O)c3cnc4ccccn34)cc2)C1 (stereo partly drawn) | cell-free assay, competition with immobilised ligand | 0.1 µM | 80 |
